Active and inactive are the calls of the source.
Tests used:
[1] = system: Mus musculus; test: Antinociceptive activity in C57BL/6 mouse at 3 to 10 mg/kg, ip after 20 mins post treatment by warm water tail-flick assay; format: functional, organism-based
[2] = Toxicity in C57BL/6 mouse assessed as effect on hypothermia at 0.1 to 10 mg/kg, ip after 15 mins by thermometric method; format: organism-based; settings: in vivo
In short: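 Male C57BL/6 mice were given 0.1 – 10 mg/kg compound or vehicle (1:1:18 ethanol:cremaphor:saline). Body temperature was measured at 15 min and expressed relative to vehicle (100%). n = 5–6.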

[3] = system: Mus musculus; test: Antiallodynic activity against CFA-induced mechanical allodynia CD1 mouse model assessed as increase in ipsilateral paw withdrawal threshold at 30 mg/kg, ip after […] post treatment by Von Frey test; format: functional, organism-based
[4] = target: T1, Cannabinoid receptor 1 (Homo sapiens, UniProt P21554); test: Positive allosteric modulatory activity at human CB1R expressed in CHO-K1 cells assessed as increase in CP55940-induced beta-arrestin2 recruitment after 90 mins in presence of CP55940 at EC20 concentration by pathhunter beta-arrestin assay; format: cell-based
In short: (§1)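 Read-out was chemiluminescent β-arrestin2 recruitment, fit with a 4-parameter regression. n = 1–3 independent experiments in duplicate.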

[5] = target: T1, Cannabinoid receptor 1; test: Positive allosteric modulatory activity at human CB1R expressed in CHO-K1 cells assessed as increase in CP55940-induced inhibition of forskolin-induced cAMP accumulation after 90 mins in presence of 100 nM CP55940 by hit-hunter cAMP assay; format: functional, cell-based
In short: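 Uses the HitHunter CHO-K1 hCB1R cAMP set-up above. Data normalized to % forskolin, 4-parameter fit. n ≥ 6, triplicate.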

[6] = system: Mus musculus; test: Antinociceptive activity in ip dosed C57BL/6 mouse after 20 mins post treatment by warm water tail-flick assay; format: functional, organism-based
[7] = system: Mus musculus; test: Antiallodynic activity against CFA-induced mechanical allodynia CD1 mouse model assessed as increase in ipsilateral paw withdrawal threshold at 3 to 30 mg/kg, ip measured every 3 hrs for 2 days post treatment by Von Frey test; format: functional, organism-based
In short: (§2)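 Mice received CFA injection into one paw. Mechanical paw withdrawal thresholds were measured in the injected (ipsilateral) and contralateral paws after i.p. compound at 0.1, 0.3, 1, 3, 10 or 30 mg/kg, compared with vehicle-treated groups at the same times.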

[8] = target: T1, Cannabinoid receptor 1; test: Positive allosteric modulation activity at human CB1 receptor expressed in CHO cell membranes assessed as increase in [3H]CP55940 binding at 1 uM measured after 90 mins in presence of [35S]GTPgammaS by liquid scintillation analysis; format: functional
[9] = target: T1, Cannabinoid receptor 1; test: Positive allosteric modulatory activity at human CB1R expressed in CHO-K1 cells assessed as increase in CP55940-induced beta-arrestin2 recruitment after 90 mins in presence of CP55940 at EC20 concentration by pathhunter beta-arrestin assay relative to control; format: cell-based; in short: as §1
[10] = system: Mus musculus; test: Antiallodynic activity in ip dosed CFA-induced mechanical allodynia CD1 mouse model assessed as increase in ipsilateral paw withdrawal threshold measured every 3 hrs for 2 days post treatment by Von Frey test; format: functional, organism-based; in short: as §2
[11] = system: Mus musculus; test: Antiallodynic activity against CFA-induced mechanical allodynia CB1 receptor knockout CD1 mouse assessed as effect on ipsilateral paw withdrawal threshold at 30 mg/kg, ip measured for 0.5 to 4 hrs by Von Frey test; format: functional, organism-based
In short: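 Time course in the CFA model at 30 mg/kg i.p. Ipsilateral and contralateral mechanical paw withdrawal thresholds were followed from 30 min to 4 h post-injection in wild-type and CB1 knockout mice. Compared with vehicle by ANOVA and Bonferroni post hoc tests.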

[12] = buffer, pH 7.4, 2 h
[13] = target: Cannabinoid receptor 1 (Rattus norvegicus) (UniProt P20272); test: Positive allosteric modulatory activity at N-terminal GFP-tagged rat CB1R receptor expressed in HEK293 cells assessed as downward shift in CP55940 dependent concentration response curve for inhibition of forskolin-induced cAMP accumulation after 30 mins by TR-FRET assay; format: functional, cell-based
[14] = target: Cannabinoid receptor 1 (Rattus norvegicus) (UniProt P20272); test: (§3) Positive allosteric modulatory activity at N-terminal GFP-tagged rat CB1R receptor expressed in HEK293 cells assessed as increase in CP55940-induced inhibition of forskolin-induced cAMP accumulation by measuring Emax for cAMP accumulation at low concentration of CP55940 at 0.001 microM after 30 mins by TR-FRET assay relative to forskolin; format: functional, cell-based
[15] = target: T1, Cannabinoid receptor 1; test: Positive allosteric modulatory activity at human CB1R expressed in CHO-K1 cells assessed as increase in CP55940-induced beta arrestin2 recruitment after 90 mins in presence of 100 nM CP55940 by pathhunter beta-arrestin assay; format: cell-based
[16] = target: Cannabinoid receptor 1 (Rattus norvegicus) (UniProt P20272); test: as §3, with “0.1” for “0.001”; format: functional, cell-based
[17] = rat, microsomes, 1 µM
[18] = target: T1, Cannabinoid receptor 1; test: Agonist activity at human CB1 receptor expressed in CHO cell membranes assessed as increase in G-protein coupling by measuring [35S]GTPgammaS binding after 90 mins in presence of [35S]GTPgammaS by liquid scintillation analysis; format: functional
In short: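 [35S]GTPγS binding to G protein in membranes from CHO cells stably expressing human CB1R, with test compound given alone. Data fit to a variable-slope 4-parameter nonlinear regression. n = 4–6 independent experiments in duplicate.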

[19] = system: Mus musculus; test: Effect on contralateral paw withdrawl threshold in CFA-induced mechanical allodynia CB1 receptor knockout CD1 mouse model at 0.1 to 30 mg/kg, ip measured for 0.5 to 4 hrs by Von Frey test; format: ADME, organism-based; settings: in vivo
[20] = target: T1, Cannabinoid receptor 1; test: Positive allosteric modulatory activity at human CB1R expressed in CHO-K1 cells assessed as maximal increase in CP55940-induced beta arrestin2 recruitment after 90 mins in presence of 100 nM CP55940 by pathhunter beta-arrestin assay relative to CP55940; format: cell-based
[21] = target: Cannabinoid receptor 1 (Rattus norvegicus) (UniProt P20272); test: Positive allosteric modulatory activity at N-terminal GFP-tagged rat CB1R receptor expressed in HEK293 cells assessed as leftward shift in CP55940 dependent concentration response curve for inhibition of forskolin-induced cAMP accumulation after 30 mins by TR-FRET assay; format: functional, cell-based

Chain of Cannabinoid receptor 1 (Rattus norvegicus) (P20272 whole entry): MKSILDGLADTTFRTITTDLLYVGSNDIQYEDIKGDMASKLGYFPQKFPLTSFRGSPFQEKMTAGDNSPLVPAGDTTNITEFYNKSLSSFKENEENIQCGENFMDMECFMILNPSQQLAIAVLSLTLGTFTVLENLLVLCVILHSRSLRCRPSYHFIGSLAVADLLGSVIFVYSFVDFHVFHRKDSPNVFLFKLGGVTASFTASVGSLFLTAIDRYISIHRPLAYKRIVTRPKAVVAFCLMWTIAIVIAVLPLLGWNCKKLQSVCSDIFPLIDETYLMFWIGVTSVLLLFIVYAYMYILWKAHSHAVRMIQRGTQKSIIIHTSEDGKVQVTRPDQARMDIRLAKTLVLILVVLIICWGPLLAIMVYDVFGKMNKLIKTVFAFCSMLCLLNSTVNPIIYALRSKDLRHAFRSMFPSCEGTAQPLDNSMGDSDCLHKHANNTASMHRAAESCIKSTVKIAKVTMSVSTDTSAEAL
T1 sequence (P21554 whole entry): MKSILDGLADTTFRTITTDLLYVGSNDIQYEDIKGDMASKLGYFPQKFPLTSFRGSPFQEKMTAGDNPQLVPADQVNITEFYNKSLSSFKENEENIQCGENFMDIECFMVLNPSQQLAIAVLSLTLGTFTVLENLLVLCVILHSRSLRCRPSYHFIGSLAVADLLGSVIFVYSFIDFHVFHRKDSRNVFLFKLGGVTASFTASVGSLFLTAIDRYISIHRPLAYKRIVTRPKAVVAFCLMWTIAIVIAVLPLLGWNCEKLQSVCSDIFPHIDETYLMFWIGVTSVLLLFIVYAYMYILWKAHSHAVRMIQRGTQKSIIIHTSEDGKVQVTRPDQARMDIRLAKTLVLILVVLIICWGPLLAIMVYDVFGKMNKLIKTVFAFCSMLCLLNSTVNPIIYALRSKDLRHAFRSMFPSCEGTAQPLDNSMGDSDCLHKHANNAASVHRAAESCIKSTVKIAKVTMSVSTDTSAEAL

Row | Compound | Activity [1] | Activity [2] | Activity [3] | EC50 [4] [nM] | EC50 [5] [nM] | Activity [6] | Activity [7] | Activity [8] | Emax [9] [%] | Activity [10] | Activity [11] | Kinetic_solubility [12] [µM] | Activity [13] | Emax [14] [%] | EC50 [15] [nM] | Emax [16] [%] | EC50 [18] [nM] | Activity [19] | Emax [20] [%] | Activity [21] | further results
1 | O=[N+]([O-])CC(c1ccccc1F)c1c(-c2cccc(F)c2)[nH]c2cc(F)ccc12 (stereo unspecified) | Active | Non-Toxic | Active | 750 | 2.2 | Dose-dependent effect | Active | Active | 71 | Dose-dependent effect | inactive | 1.56 | Dose-dependent effect | 76 | 190 | 46 | 47 | Non-Toxic | 130 | Dose-dependent effect | CLH [17]: 248 µL/min
2 | O=[N+]([O-])CC(c1ccccc1F)c1c(-c2cccc(F)c2)[nH]c2c(F)cccc12 (stereo unspecified) | Active | Non-Toxic | Active | 510 | 1.7 | Dose-dependent effect | Active | Active | 82 | Dose-dependent effect | inactive | 1.56 | Dose-dependent effect | 74 | 3500 | 52 | 33 | Non-Toxic | 130 | Dose-dependent effect | 

Reference: ChEMBL document CHEMBL4376840, “Application of Fluorine- and Nitrogen-Walk Approaches: Defining the Structural and Functional Diversity of 2-Phenylindole Class of Cannabinoid 1 Receptor Positive Allosteric Modulators” (J Med Chem, 2020)
